Key:
[1] = test system: Trypanosoma brucei rhodesiense; experiment: Inhibitory constant against Trypanosoma brucei rhodesiense upon incubation with the compound at 37 degrees C under a 5% CO2 atmosphere for 72 hours; type: functional, organism-based
Trypanosoma cruzi = experiment: In vitro growth inhibitory activity against Trypanosoma cruzi in rat L-6 cells upon incubation at 37 degrees C in 5% CO2 atmosphere for 4 days; type: functional, organism-based; conditions: L6, 96 h
How it was run: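 L-6 cells seeded at 2000 cells/well in RPMI 1640 with 10% FBS and 2 mM L-glutamine. After 24 h, 5000 T. cruzi Tulahuen C2C4 LacZ trypomastigotes added with serial drug dilutions, then 4 days at 37 °C, 5% CO2. CPRG/Nonidet substrate added and colour read at 540 nm after 2-4 h. IC50 from sigmoidal curve. Twice independently, in duplicate.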

dUTP pyrophosphatase [2] = molecular target: T1, dUTP pyrophosphatase (Plasmodium falciparum 3D7, UniProt Q8II92); experiment: Inhibitory constant against Plasmodium falciparum deoxyuridine 5'-triphosphate nucleotidohydrolase expressed in Escherichia coli BL21 (DE3) cells
T1 sequence (Q8II92 whole entry): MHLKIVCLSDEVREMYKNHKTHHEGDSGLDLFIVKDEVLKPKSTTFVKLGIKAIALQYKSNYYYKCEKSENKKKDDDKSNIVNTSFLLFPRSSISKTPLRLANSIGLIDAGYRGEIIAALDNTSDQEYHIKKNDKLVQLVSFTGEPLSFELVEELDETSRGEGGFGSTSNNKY
How it was run: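 Recombinant PfdUTPase expressed in E. coli BL21(DE3) and purified by phosphocellulose and gel filtration to ~96% purity. Continuous stopped-flow assay following proton release with cresol red/bicine (50:2000 µM, 573 nm). Mix: 30 nM enzyme, 50 µM dUTP, 5 mM MgCl2, 2.5 mM DTT, 1.25 mg/mL BSA, 100 mM KCl. KMapp from integrated Michaelis-Menten fits, plotted against [I] to give Ki.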

L6 = experiment: In vitro cytotoxicity aganist rat skeletal myoblasts (L-6 cells) after 72 hours; type: functional, cell-based; conditions: L6, 72 h
How it was run: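 L-6 rat skeletal myoblasts seeded at 4 × 10^4 cells/mL in RPMI 1640 with 10% FBS and 2 mM L-glutamine. After 24 h, medium replaced with a serial drug dilution, then 72 h at 37 °C, 5% CO2. Alamar Blue added for a further 2-4 h. Fluorescence read at ex 536/em 588 nm. Run twice independently, in duplicate.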

[3] = molecular target: T2, dUTP pyrophosphatase (Plasmodium falciparum 3D7) (UniProt Q8II92); experiment: Selectivity index for Plasmodium falciparum deoxyuridine 5'-triphosphate nucleotidohydrolase defined as (Ki Human)/(Ki Plasmodium falciparum)
T2 sequence (whole entry): T1 sequence (Q8II92 whole entry)
How it was run: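 Ratio of human dUTPase Ki to P. falciparum dUTPase Ki. Both Ki values came from stopped-flow pH-indicator assays following dUTP hydrolysis, with Ki derived from the dependence of apparent KM on inhibitor concentration.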

[4] = molecular target: T3, Deoxyuridine 5'-triphosphate nucleotidohydrolase, mitochondrial (Homo sapiens, UniProt P33316); experiment: Inhibitory constant against human deoxyuridine 5'-triphosphate nucleotidohydrolase expressed in Escherichia coli BL21 (DE3) cells
T3 sequence (P33316 whole entry): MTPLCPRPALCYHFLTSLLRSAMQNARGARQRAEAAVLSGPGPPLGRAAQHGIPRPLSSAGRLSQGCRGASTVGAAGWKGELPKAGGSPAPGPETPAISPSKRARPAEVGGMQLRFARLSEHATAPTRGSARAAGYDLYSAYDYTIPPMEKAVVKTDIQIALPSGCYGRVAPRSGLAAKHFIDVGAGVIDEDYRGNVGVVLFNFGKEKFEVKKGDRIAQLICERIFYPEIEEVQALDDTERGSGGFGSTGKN
How it was run: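 Human dUTPase expressed in E. coli BL21(DE3) and purified like the Plasmodium enzyme (phosphocellulose, then gel filtration). dUTP hydrolysis followed continuously by stopped-flow as pH-indicator absorbance (cresol red/bicine, 50:2000 µM, 573 nm). Apparent KM from integrated Michaelis-Menten fits at each inhibitor concentration; Ki from linear KMapp versus [I].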

Plasmodium falciparum = experiment: In vitro inhibitory activity against Plasmodium falciparum as [3H]hypoxanthine (50 uL) incorporation at 37C; type: functional, organism-based
dUTP pyrophosphatase [5] = molecular target: T4, dUTP pyrophosphatase (Leishmania major, UniProt O15826); experiment: Inhibitory constant against Leishmania major deoxyuridine 5'-triphosphate nucleotidohydrolase
T4 sequence (O15826 whole entry): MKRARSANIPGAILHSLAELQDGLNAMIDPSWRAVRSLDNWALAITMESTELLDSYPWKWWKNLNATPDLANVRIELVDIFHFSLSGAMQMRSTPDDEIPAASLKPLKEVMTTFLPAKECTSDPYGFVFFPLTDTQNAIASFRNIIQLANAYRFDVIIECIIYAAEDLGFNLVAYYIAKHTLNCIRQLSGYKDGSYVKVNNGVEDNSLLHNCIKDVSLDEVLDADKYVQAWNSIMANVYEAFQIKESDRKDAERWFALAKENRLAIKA

Leishmania donovani = experiment: In vitro growth inhibitory activity against Leishmania donovani amastigotes at 37 degrees C under a 5% CO2 atmosphere for 96 hours; type: functional, organism-based
How it was run: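 Mouse peritoneal macrophages in RPMI 1640 with 10% heat-inactivated FBS, infected after 24 h with L. donovani amastigotes at 3:1 (amastigote:macrophage). Free amastigotes washed out at 4 h. Next day, drug-containing medium added for 96 h at 37 °C, 5% CO2. Slides methanol-fixed and Giemsa-stained. Percentage of infected macrophages scored microscopically versus control; IC50 by linear regression. Twice independently, in duplicate.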

Compound	IC50 [1]	IC50 (Trypanosoma cruzi)	Ki (dUTP pyrophosphatase [2])	SI [3]	Ki [4]	IC50 (Plasmodium falciparum)	Ki (dUTP pyrophosphatase [5])	IC50 (L6)	IC50 (Leishmania donovani)
CC(C)(C)[Si](OCC1OC(n2ccc(=O)[nH]c2=O)CC1F)(c1ccccc1)c1ccccc1 (stereo unspecified)	29 µM	32 µM	89 µM	9.1	808 µM	8.8 µM	> 1 mM	16 µM	
O=c1ccn(C2C=CC(CO[Si](c3ccccc3)(c3ccccc3)c3ccccc3)O2)c(=O)[nH]1 (stereo unspecified)	1.6 µM	42 µM	1.3 µM	> 769	> 1000 µM	1 µM	0.35 mM	85 µM	13 µM
O=c1ccn(C2C=CC(COC(c3ccccc3)(c3ccccc3)c3ccccc3)O2)c(=O)[nH]1 (stereo unspecified)	55 µM	44 µM	1.9 µM	83	157 µM	> 11 µM	0.798 mM		> 66 µM
O=c1ccn([C@H]2C[C@H](O)[C@@H](CO[Si](c3ccccc3)(c3ccccc3)c3ccccc3)O2)c(=O)[nH]1	15 µM	71 µM		325	909 µM		> 1 mM		
O=c1ccn(C2CC(F)C(COC(c3ccccc3)(c3ccccc3)c3ccccc3)O2)c(=O)[nH]1 (stereo unspecified)	47 µM	29 µM	5 µM	91	457 µM	2 µM	0.177 mM	35 µM	
CC(C)(C)[Si](OC[C@H]1O[C@@H](n2ccc(=O)[nH]c2=O)C[C@@H]1O)(c1ccccc1)c1ccccc1	3 µM	45 µM		192	806 µM	6.6 µM	> 1 mM	23 µM	
O=c1ccn(C2C=CC(COP(=O)(Oc3ccccc3)Oc3ccccc3)O2)c(=O)[nH]1 (stereo unspecified)	68 µM	> 204 µM	99 µM	> 10	> 1000 µM	54 µM	> 1 mM		
CCCCCCCCCCCCCCCC(=O)OCC1C=CC(n2ccc(=O)[nH]c2=O)O1 (stereo unspecified)	113 µM	> 201 µM	256 µM	1.4	350 µM	> 11 µM	> 1 mM		> 67 µM
CC(C)(C)[Si](C)(C)OCC1C=CC(n2ccc(=O)[nH]c2=O)O1 (stereo unspecified)	73 µM	110 µM	10 µM	5.6	56.4 µM	51 µM	> 1 mM		
O=c1ccn([C@H]2C[C@H](O)[C@@H](COC(c3ccccc3)(c3ccccc3)c3ccccc3)O2)c(=O)[nH]1	24 µM	306 µM		10	18 µM		> 1 mM		> 64 µM
O=c1ccn(C2CC(O)C(CNC(c3ccccc3)(c3ccccc3)c3ccccc3)O2)c(=O)[nH]1 (stereo unspecified)	48 µM	44 µM	0.2 µM	230	46 µM		0.304 mM	44 µM	
CC(C)(C)[Si](C)(C)OC1CC(n2ccc(=O)[nH]c2=O)OC1CNC(c1ccccc1)(c1ccccc1)c1ccccc1 (stereo unspecified)	2.7 µM	97 µM	313 µM	> 3	> 1000 µM	1.8 µM	> 1 mM	7.8 µM	
CC(C)(C)[Si](OCC1C=CC(n2ccc(=O)[nH]c2=O)O1)(c1ccccc1)c1ccccc1 (stereo unspecified)	55 µM	33 µM		> 833		3 µM	0.178 mM	67 µM	

More lines, main results first:

IC50 [1]	IC50 (Trypanosoma cruzi)	Ki (dUTP pyrophosphatase [2])	SI [3]	Ki [4]	IC50 (Plasmodium falciparum)	Ki (dUTP pyrophosphatase [5])	Compound	IC50 (L6)	IC50 (Leishmania donovani)
123 µM	> 222 µM	123 µM	> 8	> 1000 µM	98 µM	> 1 mM	CCOP(=O)(CC(=O)OC[C@H]1O[C@@H](n2ccc(=O)[nH]c2=O)C[C@@H]1O)OCC	168 µM	> 74 µM
8 µM	58 µM	227 µM	> 4	> 1000 µM	> 13 µM	> 1 mM	CC(C)[Si](OC[C@H]1O[C@@H](n2ccc(=O)[nH]c2=O)C[C@@H]1O)(C(C)C)C(C)C	25 µM	
104 µM	160 µM	88 µM	3.7	324 µM	40 µM	> 1 mM	CC(C)(C)[Si](C)(C)O[C@H]1C[C@H](n2ccc(=O)[nH]c2=O)O[C@@H]1COS(N)(=O)=O		> 7 µM
12 µM	> 152 µM	244 µM	> 4	> 1000 µM	37 µM	> 1 mM	CC(C)(C)[Si](C)(C)O[C@H]1C[C@H](n2ccc(=O)[nH]c2=O)O[C@@H]1COC(=O)NS(N)(=O)=O		> 51 µM
102 µM	> 236 µM	> 1000 µM		> 1000 µM	> 13 µM	> 1 mM	Cc1ccc(S(=O)(=O)NCC2OC(n3ccc(=O)[nH]c3=O)CC2O)cc1 (stereo unspecified)	> 236 µM	> 79 µM
59 µM	37 µM	628 µM	> 1.6		> 14 µM	> 1 mM	CC(C)(C)[Si](C)(C)OCC1OC(n2ccc(=O)[nH]c2=O)CC1F (stereo unspecified)		> 87 µM
90 µM	> 194 µM	468 µM	> 2	> 1000 µM	20 µM	0.314 mM	NS(=O)(=O)NC(=O)OC[C@H]1O[C@@H](n2ccc(=O)[nH]c2=O)C[C@@H]1O		> 65 µM
100 µM	> 130 µM				> 21 µM		O=c1ccn([C@H]2C[C@H](F)[C@@H](CO)O2)c(=O)[nH]1	> 391 µM	> 391 µM
41 µM	> 222 µM	324 µM	> 3	> 1000 µM	78 µM	> 1 mM	CCOP(=O)(CC(=O)NCC1OC(n2ccc(=O)[nH]c2=O)CC1O)OCC (stereo unspecified)		29 µM
72 µM	170 µM	298 µM	> 3	> 1000 µM	214 µM	> 1 mM	O=c1ccn([C@H]2C=C[C@@H](CO)O2)c(=O)[nH]1		
> 311 µM	> 311 µM	254 µM	> 4	> 1000 µM	163 µM	> 1 mM	NS(=O)(=O)OCC1C=CC(n2ccc(=O)[nH]c2=O)O1 (stereo unspecified)		
> 231 µM	> 231 µM	426 µM	> 2	> 1000 µM	> 13 µM	> 1 mM	O=C(NCC1OC(n2ccc(=O)[nH]c2=O)CC1O)C12CC3CC(CC(C3)C1)C2 (stereo unspecified)		
17 µM	> 83 µM	111 µM	> 9	> 1000 µM	> 16 µM	> 1 mM	O=c1ccn(C2CC(O)C(CNCc3ccccc3)O2)c(=O)[nH]1 (stereo unspecified)		

Reference: ChEMBL document CHEMBL1140411, “Deoxyuridine triphosphate nucleotidohydrolase as a potential antiparasitic drug target” (J Med Chem, 2005)
